Assay: Safety assessments in phase 1 DDI studies 004 and 012
Assay type: in vivo, human
Summary of the method: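 Two open-label single-site phase 1 studies in healthy adults, morning dosing. Test compound 10 mg was given alone and with a strong CYP3A inhibitor (200 mg) or inducer (600 mg) daily for 20 days, or with a moderate CYP3A inhibitor (400 mg, then 200 mg daily). It was also given daily for 13 days around CYP3A/CYP2B6 probe substrates. All treatment-emergent and serious AEs were recorded, with serum chemistry, hematology and urinalysis.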

[1] = rifampin cohort, N = 15, lemborexant alone days 1‐14, with rifampin days 22‐35

SMILES: Cc1ncc(OC[C@@]2(c3cccc(F)c3)C[C@H]2C(=O)Nc2ccc(F)cn2)c(C)n1 [Lemborexant, (1R,2S)‐2‐{[(2,4‐dimethylpyrimidin‐5‐yl)oxy]methyl}‐2‐(3‐fluorophenyl)‐N‐(5‐fluoropyridin‐2‐yl)cyclopropanecarboxamide]
- subjects who experienced sleep paralysis (across the phase 1 studies): 4 subjects
- time of sleep paralysis after lemborexant dosing (all cases): ≤ 1 h
- severity of sleep paralysis (all cases, resolved, no discontinuation): mild
- changes in laboratory values, vital signs, electrocardiograms, or physical examination findings (phase 1 DDI studies): no clinically important changes
- tolerability (phase 1 studies): generally well tolerated
- AEs [1]: 4 (26.7) n (%)
- AEs leading to study discontinuation [1]: 0 n (%)
- AEs, Mild [1]: 4 (26.7) n (%)
- AEs, Moderate [1]: 0 n (%)
- AEs, Severe [1]: 0 n (%)
- Death [1]: 0 n (%)
- SAEs [1]: 0 n (%)
- Treatment‐related AEs [1]: 2 (13.3) n (%)

— publication PMC8248323 (Clinical Pharmacology in Drug Development, 2021)
